For 39 compounds, IC50, solubility and Ratio IC50 results are on record in ChEMBL document CHEMBL3593245 (J Med Chem, 2015).

Series [1] has as its target T1, Rap guanine nucleotide exchange factor 3 (Homo sapiens, UniProt O95398).
T1 sequence (O95398 whole entry): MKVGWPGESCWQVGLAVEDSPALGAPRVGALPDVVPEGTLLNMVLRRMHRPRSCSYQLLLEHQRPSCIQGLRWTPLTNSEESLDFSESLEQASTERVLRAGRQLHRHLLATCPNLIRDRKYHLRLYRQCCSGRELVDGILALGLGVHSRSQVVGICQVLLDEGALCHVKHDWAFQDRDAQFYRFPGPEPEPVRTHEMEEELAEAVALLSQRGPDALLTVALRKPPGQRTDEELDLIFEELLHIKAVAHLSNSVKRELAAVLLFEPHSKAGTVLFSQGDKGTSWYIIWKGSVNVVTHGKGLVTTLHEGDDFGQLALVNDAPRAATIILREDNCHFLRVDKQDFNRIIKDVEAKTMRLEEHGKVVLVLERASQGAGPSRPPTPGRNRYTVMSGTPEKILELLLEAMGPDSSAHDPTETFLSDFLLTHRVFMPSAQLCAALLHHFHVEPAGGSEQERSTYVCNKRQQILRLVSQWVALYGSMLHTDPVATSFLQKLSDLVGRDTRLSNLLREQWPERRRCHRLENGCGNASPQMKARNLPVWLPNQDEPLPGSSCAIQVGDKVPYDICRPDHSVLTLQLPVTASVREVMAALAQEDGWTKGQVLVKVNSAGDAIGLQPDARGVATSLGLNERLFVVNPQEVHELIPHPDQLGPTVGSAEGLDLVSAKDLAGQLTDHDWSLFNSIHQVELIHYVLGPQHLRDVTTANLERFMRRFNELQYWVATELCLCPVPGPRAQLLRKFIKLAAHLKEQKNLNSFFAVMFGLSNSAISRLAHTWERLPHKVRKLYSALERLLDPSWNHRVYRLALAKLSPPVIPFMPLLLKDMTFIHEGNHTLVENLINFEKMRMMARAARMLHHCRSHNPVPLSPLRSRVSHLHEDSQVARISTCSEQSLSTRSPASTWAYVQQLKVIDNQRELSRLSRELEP
Description: Antagonist activity at human recombinant EPAC1 assessed as inhibition of Rap1b-bGDP exchange activity.

Series [2] concerns the target T2, Rap guanine nucleotide exchange factor 4 (Mus musculus, UniProt Q9EQZ6).
T2 sequence (Q9EQZ6 whole entry): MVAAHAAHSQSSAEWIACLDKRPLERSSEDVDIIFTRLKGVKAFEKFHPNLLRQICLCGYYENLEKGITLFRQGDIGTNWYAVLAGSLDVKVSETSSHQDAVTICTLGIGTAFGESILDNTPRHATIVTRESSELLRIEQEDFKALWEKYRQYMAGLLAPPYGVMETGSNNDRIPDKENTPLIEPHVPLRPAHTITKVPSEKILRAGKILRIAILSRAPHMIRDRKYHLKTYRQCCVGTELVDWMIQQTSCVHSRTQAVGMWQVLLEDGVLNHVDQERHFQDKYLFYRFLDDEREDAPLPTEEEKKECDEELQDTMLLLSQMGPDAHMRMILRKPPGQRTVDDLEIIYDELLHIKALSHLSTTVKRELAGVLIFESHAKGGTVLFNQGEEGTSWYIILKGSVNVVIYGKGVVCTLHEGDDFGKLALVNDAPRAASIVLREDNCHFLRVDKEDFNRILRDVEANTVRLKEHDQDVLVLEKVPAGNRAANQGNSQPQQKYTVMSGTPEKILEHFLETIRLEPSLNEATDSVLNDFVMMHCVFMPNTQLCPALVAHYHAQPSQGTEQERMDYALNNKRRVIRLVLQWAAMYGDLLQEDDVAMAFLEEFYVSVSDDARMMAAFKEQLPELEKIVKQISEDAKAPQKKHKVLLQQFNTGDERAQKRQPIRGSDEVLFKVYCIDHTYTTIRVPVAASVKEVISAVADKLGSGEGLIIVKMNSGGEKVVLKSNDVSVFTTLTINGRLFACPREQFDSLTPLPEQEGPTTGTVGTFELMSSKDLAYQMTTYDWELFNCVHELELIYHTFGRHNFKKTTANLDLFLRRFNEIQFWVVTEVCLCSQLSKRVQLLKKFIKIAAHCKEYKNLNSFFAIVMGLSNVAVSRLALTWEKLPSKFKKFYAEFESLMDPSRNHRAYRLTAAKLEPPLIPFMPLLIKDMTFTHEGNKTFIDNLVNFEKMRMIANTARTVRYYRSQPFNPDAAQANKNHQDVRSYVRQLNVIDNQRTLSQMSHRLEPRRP
Description: Displacement of 8-NBD-cAMP from mouse recombinant EPAC2 by fluorescence assay.

The nature of series [3]: […] solubility of the compound in water after 24 hrs by HPLC analysis. It counts as physicochemical. The conditions noted are these: for solubility: buffer, 24 h.
A short description of series [4]: […] solubility of the compound in ethanol after 24 hrs by HPLC analysis. The format is physicochemical. In a few lines:
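10–15 mg of solid added to 0.1–0.6 mL ethanol, shaken 24 h at 25 °C, then centrifuged and filtered. Supernatant (5 μL) injected on C18 reverse-phase HPLC with UV detection at 270 and 254 nm. Quantified by one-point calibration against standards of known concentration.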

In series [5] the target is T3, Rap guanine nucleotide exchange factor 4 (Mus musculus) (UniProt Q9EQZ6).
T3 sequence (whole entry): T2 sequence (Q9EQZ6 whole entry)
Description: Ratio of cAMP IC50 to compound IC50 for displacement of 8-NBD-cAMP from mouse recombinant EPAC2 by fluorescence assay.

For series [6], the target named is T1, Rap guanine nucleotide exchange factor 3. Description: Antagonist activity at EPAC1 (unknown origin) assessed as cAMP-induced guanine nucleotide exchange factor activity.

Converted amounts (≈) assume the structure as drawn.

For the compound `N#C/C(=N\Nc1cc(Cl)c(Cl)c(Cl)c1)C(=O)c1cc(C2CC2)on1`, the IC50 in series [1] came out at 4.1 µM.

`CC(C)(C)c1cc(C(=O)/C(C#N)=N/Nc2ccc(C(F)(F)F)c(Cl)c2)no1`: the concentration for half-maximal inhibition (IC50) in series [1] worked out at 4.3 µM.

Regarding `CC(C)(C)c1cc(C(=O)/C(C#N)=N/Nc2cccc(CO)c2)no1`, the IC50 result in series [2] is on record as “Not Active”.

`N#C/C(=N\Nc1cccc(Cl)c1)C(=O)c1cc(-c2ccccc2)on1`: the IC50 entry in series [2] is on record as “Not Active”.

Compound `CC(C)(C)c1cc(C(=O)/C(C#N)=N/Nc2ccc(F)c(Cl)c2)no1` returned a solubility in series [3] of 0.2368 mM (≈ 82.6 µg/mL). For the same compound, in series [4], the concentration in solution (solubility at 24 h) was 23.5 mM (≈ 8200 µg/mL). For the same compound, the figures for the IC50 in series [2] (read-out: IC50) and in series [1] were 2.7 µM and 7.8 µM, respectively. Moreover, in series [5], the Ratio IC50 turned out to be 11.9.

As to `CC(C)(C)c1cc(C(=O)/C(C#N)=N/Nc2cccc(Cl)c2Cl)no1`, the Ratio IC50 in series [5] turned out to be 0.9.

Consider `Cc1cc(C(=O)/C(C#N)=N/Nc2cccc(Cl)c2)no1`, for which the IC50 entry in series [2] is recorded as “Not Active”.

Regarding `N#C/C(=N\Nc1cccc(Cl)c1)C(=O)c1cc(C2CC2)on1`, the IC50 in series [2] (read-out: IC50) was 60 µM.

On to `CC(C)(C)c1cc(-c2n[nH]c(N)c2/N=N/c2cccc(Cl)c2)no1`, for which the IC50 entry in series [2] is “Not Active”.

For `CC(C)(C)c1cc(C(=O)/C(C#N)=N/Nc2cccc(Cl)c2)no1`, the solubility at 24 h in series [3] (water) amounted to 0.018 mM (≈ 5.95 µg/mL); in series [4], 45.3 mM (≈ 15000 µg/mL). Also, the IC50 in series [1] and in series [6] was 10.8 µM in each case.

Turning to `CC(C)(C)c1cc(C(=O)/C(C#N)=N/Nc2cc(F)c(F)c(F)c2)no1`, in series [3], the solubility came out at 0.216 mM (≈ 75.7 µg/mL). The amount in solution in series [4] (solubility at 24 h) came to 81.6 mM (≈ 28600 µg/mL). In addition, in series [1], the IC50 amounted to 8.9 µM.

As for `CC(C)(C)c1cc(C(=O)/C(C#N)=N/Nc2cc(Cl)cc(Cl)c2)no1`, the Ratio IC50 in series [5] is 16.8.

As to `CC(=O)c1cccc(N/N=C(\C#N)C(=O)c2cc(C(C)(C)C)on2)c1`, the half-inhibitory concentration (IC50) result in series [2] is “Not Active”.

In the case of `COc1cccc(N/N=C(\C#N)C(=O)c2cc(C(C)(C)C)on2)c1`, the concentration for half-maximal inhibition (IC50) entry in series [2] is “Not Active”.

Consider `CC(C)(C)c1cc(C(=O)/C(C#N)=N/Nc2ccc(Cl)c(Cl)c2)no1`, for which the Ratio IC50 in series [5] was 10.7.

`CC(C)(C)c1cc(C(=O)Nc2cccc(Cl)c2)no1`: the 50% inhibitory concentration (IC50) entry in series [2] is “Not Active”.

On to `CC(C)(C)c1cc(C(=O)/C(C#N)=N/Nc2cc(F)cc(F)c2)no1`, for which the IC50 in series [2] (read-out: IC50) came out at 5.3 µM. The Ratio IC50 in series [5] turned out to be 6.

Take `CC(C)(C)c1cc(C(=O)/C(C#N)=N/Nc2cc(Cl)cc(C(F)(F)F)c2)no1`: in series [4], the solubility at 24 h was found to be 36.6 mM (≈ 14600 µg/mL). The 50% inhibitory concentration (IC50) turned out to be 1.6 µM in series [2] (read-out: IC50) and 5.7 µM in series [1].

Regarding `CC(C)(C)c1cc(C(=O)/C(C#N)=N/Nc2ccc(Cl)cc2)no1`, in series [5], the Ratio IC50 is 1.2.

With `CC(C)(C)c1cc(C(=O)/C(C#N)=N/Nc2ccccc2)no1`, the Ratio IC50 in series [5] worked out at 0.5.

As for `CC(C)(C)c1cc(NC(=O)/C(C#N)=N/Nc2cccc(Cl)c2)no1`, the half-inhibitory concentration (IC50) result in series [2] was “Not Active”.

Regarding `Cc1cc(NC(=O)/C(C#N)=N/Nc2cccc(Cl)c2)no1`, the IC50 result in series [2] is reported as “Not Active”.

In the case of `N#C/C(=N\Nc1cc(Cl)cc(Cl)c1)C(=O)c1cc(C2CCCCC2)on1`, in series [1], the IC50 is 2.6 µM.

`N#C/C(=N\Nc1cccc(Cl)c1)C(=O)c1cc(C2CCCCC2)on1`: the IC50 in series [2] (read-out: IC50) is 11.3 µM. The Ratio IC50 in series [5] worked out at 2.8.

With `CC(C)(C)c1cc(C(=O)/C(C#N)=N/Nc2cccc(C#N)c2)no1`, the 50% inhibitory concentration (IC50) in series [2] (read-out: IC50) was 67.8 µM.

In the case of `CC(C)(C)c1cc(C(=O)/C(C#N)=N/Nc2ccc(Cl)c(C(F)(F)F)c2)no1`, in series [1], the IC50 stood at 9.7 µM.

In the case of `CC(C)(C)c1cc(C(=O)/C(C#N)=N/Nc2ccccc2Cl)no1`, the Ratio IC50 in series [5] stood at 1.1.

With `CC(C)(C)c1cc(NC(=O)c2cccc(Cl)c2)no1`, the half-inhibitory concentration (IC50) result in series [2] is on record as “Not Active”.

`CC(C)(C)c1cc(C(=O)/C(C#N)=N/Nc2ccc(Cl)c(F)c2)no1`: the IC50 in series [2] (read-out: IC50) stood at 4.3 µM. In addition, the Ratio IC50 in series [5] was 7.4.

For the compound `CC(C)(C)c1cc(NC(=O)Nc2cccc(Cl)c2)no1`, the IC50 result in series [2] is “Not Active”.

Regarding `CC(C)(C)c1cc(C(=O)/C(C#N)=N/Nc2cc(Cl)ccc2Cl)no1`, the Ratio IC50 in series [5] is 4.4.

On to `CC(C)(C)c1cc(C(=O)/C(C#N)=N/Nc2cccc([N+](=O)[O-])c2)no1`, for which the IC50 in series [2] (read-out: IC50) was 31.3 µM. Also, the Ratio IC50 in series [5] worked out at 1.

The compound `N#C/C(=N\Nc1cc(Cl)c(Cl)c(Cl)c1)C(=O)c1cc(C2CCCCC2)on1` gave a solubility in series [3] of 0.0237 mM (≈ 10.1 µg/mL). Further, the solubility at 24 h in series [4] was found to be 8.5 mM (≈ 3620 µg/mL). Further, the IC50 in series [1] turned out to be 4 µM.

In series [3], `CC(C)(C)c1cc(C(=O)/C(C#N)=N/Nc2cc(C(F)(F)F)cc(C(F)(F)F)c2)no1` gave a solubility of 0.968 mM (≈ 418 µg/mL). This compound also came in with a solubility at 24 h in series [4] of over 347 mM. The IC50 is 6.4 µM in series [2] (read-out: IC50) and 5.7 µM in series [1].

In the case of `CC(C)(C)c1cc(C(=O)/C(C#N)=N/Nc2cc(Cl)c(Cl)c(Cl)c2)no1`, the solubility in series [3] came to 0.0318 mM (≈ 12.7 µg/mL). In series [4], this compound gave a solubility at 24 h of 10.9 mM (≈ 4360 µg/mL). The values for the IC50 in series [2] (read-out: IC50) and in series [1] were 0.9 µM and 2.4 µM, respectively.

In the case of `CC(C)(C)c1cc(C(=O)N/N=C/c2cccc(Cl)c2)no1`, the IC50 result in series [2] is listed as “Not Active”.

On to `N#C/C(=N\Nc1cc(Cl)c(Cl)c(Cl)c1)C(=O)c1cc(-c2ccccc2)on1`, for which, in series [2], the IC50 result is on record as “Not Active”.

Consider `CCOC(=O)c1cccc(N/N=C(\C#N)C(=O)c2cc(C(C)(C)C)on2)c1`, for which, in series [2] (read-out: IC50), the IC50 stood at 71.4 µM.

With `CC(C)(C)c1cc(C(=O)/C(C#N)=N/Nc2cc(F)cc(Cl)c2)no1`, the half-inhibitory concentration (IC50) came to 2.5 µM in series [2] (read-out: IC50) and 11.6 µM in series [1]. Also, the Ratio IC50 in series [5] stood at 12.8.
